Screening results deposited in PubChem BioAssay by Johns Hopkins Ion Channel Center.
TRPC6 act: activates the mouse TRPC6 cation channel | Q61143 | HEK293-TRPC6 membrane potential dye fluorescence; active compounds read high | B-score at 10 µM | 0.13% of 310,000 active | AID 2550;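 active = B-score of the integrated fluorescence ratio above library mean plus 3 SD, and starting fluorescence ratio within library mean plus 5 SD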;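 note: higher score means more depolarization so channel activation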
TRPC4 act: activators of mouse TRPC4 channel. Q9QUQ5. HEK293 TRPC4beta/mu-opioid, Fluo4 calcium fluorescence; active compounds read high. B-score at 10 µM. 0.49% of 310,000 active;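 active = B-score above 5 SD of library B-scores, and initial fluorescence ratio not above library mean plus 5 SD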;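 note: positive B-score marks a calcium rise read as TRPC4 activation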
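Incubation: 45 min room-temperature Fluo4 loading, 110 s read / System: HEK293 cells stably co-expressing mouse TRPC4beta and mu-opioid receptor / Signal: Fluo4 fluorescence, kinetic / Control set: buffer (low) and maximal DAMGO (high) / Measure: integrated baseline-normalised fluorescence ratio, converted to per-well B score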
TRPC4 inh: inhibitors of mouse TRPC4 channel. 0.39% of 300,000 active. Q9QUQ5. B-score at 10 µM. HEK293 TRPC4beta/mu-opioid, DAMGO-evoked Fluo4 calcium flux; active compounds read low;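 active = B-score over 3 SD under the library average, no early fluorescence shift, positive overall ratio signal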
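material = TRPC4beta/mu-opioid receptor HEK293 cell line | probe or stimulus = sequential submaximal and maximal DAMGO stimulation | compound dosing = one concentration per compound | measured by = Fluo4 Ca2+ flux fluorescence | evaluation = integrated fluorescence ratio relative to baseline, converted to per-well B score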
TRPC6 inh: inhibitors of mouse TRPC6 channel. HEK293-TRPC6, membrane potential dye, ACh-evoked depolarization; active compounds read low. B-score at 10 µM. 1.1% of 310,000 active. AID 2553;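 active = B-score under library mean minus 3 SD, initial fluorescence not abnormally high, positive integrated signal ratio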;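 note: B-score derived from integrated fluorescence ratio over the kinetic read; more negative B-score means stronger inhibition of depolarization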
TRPC4 PAM: allosterically enhances the mouse TRPC4 cation channel. HEK293 TRPC4beta/mu-opioid, DAMGO EC20, Fluo-4 Ca2+ flux; active compounds read high. B-score at 10 µM. 0.42% of 310,000 active. Q9QUQ5. AID 2227;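 active = B-score of calcium response area above 5 SD of library B-scores, with initial fluorescence ratio within 5 SD of library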;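 note: B-score of integrated fluorescence ratio over time as area under calcium response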
* marks the source's active call; other numbers are inactive results; i = inactive; x = not tested or not shown. Compounds with a hit are over-represented: about 2.3% of the library has one in this group of screens.

SMILES	TRPC6 act	TRPC4 act	TRPC4 inh	TRPC6 inh	TRPC4 PAM
CN1CCSc2ccc(C(=O)NCc3cccc(Br)c3)cc21	i	i	i	i	i
CCN(CC(=O)Nc1c(F)cccc1F)C(=O)CCNS(=O)(=O)c1ccccc1C(F)(F)F	i	i	i	i	i
CCOC(=O)C1=NN(C(=O)c2ccccc2)C(O)(c2ccc(C)cc2)C1 (stereo not given)	i	i	i	i	i
O=[N+]([O-])c1ccc(C2CNC(c3ccccc3)O2)cc1 (stereo not given)	i	i	i	i	14*
CCn1c(N2CCN(S(=O)(=O)CC)CC2)nc2ccccc21	i	126*	i	i	i
COc1ccccc1C(=O)NNC(=S)NC(=O)c1ccco1	i	77*	i	i	i
C#CCN(C(=O)c1ccc(OC2CCN(Cc3ccccn3)CC2)cc1)C1CCCCC1	i	i	i	i	i
Cc1cc(C=O)c(C)n1-c1ccc(NC2CCCC2)c([N+](=O)[O-])c1	i	i	i	i	13*
Clc1cccc2c3c([nH]c12)CCNC3	i	i	i	i	16*
O=C(CN1CCN(Cc2ccc(F)cc2)CC1)Nc1nc2ccccc2s1	i	i	i	i	i
CC(=O)/C(C(=N)N1CCN(Cc2ccccc2)CC1)=C(\C)O	i	i	i	i	i
CC(=O)c1cccc(NC(=O)c2ccc(C(=O)Nc3cccc(C(C)=O)c3)nc2)c1	i	i	i	i	i
COc1ccc(NC(=O)c2c[nH]n3c(=O)cc(C4CCN(C(=O)OC(C)(C)C)CC4)nc23)cc1Cl	i	i	-7*	i	i
Cc1ccc(CC(CC(=O)O)C(=O)NCC23CC4CC(CC(C4)C2)C3)cc1 (stereo not given)	i	i	i	i	14*
Cc1ccccc1-c1nc(CN2CCC(C(=O)NCc3ccco3)CC2)c(C)o1	i	i	i	i	i
C/C(=N\Nc1cccc(C(F)(F)F)c1)c1ccc(O)cc1	i	i	i	i	i
O=[N+]([O-])c1cccc(N(CC(O)CN2CCCC2)S(=O)(=O)c2ccccc2)c1 (stereo not given)	i	i	-8*	i	i
CCCN(CCC)CCCNC(=O)c1cc2c(=O)n(C)c3ccccc3c2n1C	i	59*	i	i	16*
O=c1[nH]c2ccccc2c(O)c1-c1ccccc1	i	i	i	i	i
COc1ccccc1C1CCN(C(=O)c2ccc(C(C)(C)C)cc2)CC1	i	i	i	i	i
CN(C)C(CNC(=O)C1CC(=O)N(Cc2ccccc2)C1)c1ccccc1 (stereo not given)	i	72*	i	i	i
Cc1ccc(C)c(S(=O)(=O)c2c(C)cc(C)[nH]c2=O)c1	i	i	i	i	i
COC(=O)c1sccc1NC(=O)c1ccc(OC)cc1	i	i	i	i	i
CCOC(=O)c1c(NC(=O)C2CCCCC2C(=O)O)sc2c1CCCCC2 (stereo not given)	i	i	-7*	i	i
CCn1c(N2CCN(Cc3ccc([N+](=O)[O-])cc3)CC2)nc2ccccc21	i	124*	i	i	12*
SMILES	TRPC6 act	TRPC4 act	TRPC4 inh	TRPC6 inh	TRPC4 PAM
COc1ccc(C(=O)NNC(=S)NC(=O)c2ccco2)cc1	i	50*	i	i	i
Nc1nc(Nc2cccc(C(F)(F)F)c2)nc(C(F)(F)F)n1	i	i	i	-6.1*	i
CC1CCN(CCNC(=O)C2CCCN(S(=O)(=O)c3cccc4nsnc34)C2)CC1 (stereo not given)	i	i	i	i	12*
CCOc1ccccc1NC(=O)C(NCC1CCCCC1)c1ccccc1 (stereo not given)	i	i	i	i	i
Cc1cc(Cl)cc(Cl)c1OCCCCN(C)C	i	i	i	i	36*
CC(OC(=O)Cn1cnc2c1c(=O)n(C)c(=O)n2C)C(=O)Nc1ccc(Cl)cc1 (stereo not given)	i	i	-8*	i	i
O=C(CN(c1ccc2c(c1)OCCO2)S(=O)(=O)c1ccccc1)N1CCN(Cc2ccccc2)CC1	i	i	x	i	i
